Experimental data from ChEMBL document CHEMBL2169872, “(S)-N-(2,5-Dimethylphenyl)-1-(quinoline-8-ylsulfonyl)pyrrolidine-2-carboxamide as a small molecule inhibitor probe for the study of respiratory syncytial virus infection” (J Med Chem, 2012).
≈ marks a conversion by molar mass, not a printed value.

Assays:
[1] = system: Respiratory syncytial virus; assay: Antiviral activity against Respiratory syncytial virus Long infected in human Hep2 cells assessed as reduction in virus-induced cytopathogenicity by Cell Titer-Glo assay; assay type: functional, organism-based; settings: HEp-2
HEp-2 [2] = assay: Cytotoxicity against human Hep2 cells by Cell Titer-Glo assay; assay type: cell-based
[3] = Selectivity index, ratio of CC50 for human Hep2 cells to EC50 for Respiratory syncytial virus Long infected in human Hep2 cells
[4] = system: Respiratory syncytial virus; assay: Antiviral activity against Respiratory syncytial virus Long infected in human Hep2 cells assessed as log reduction in virus titer at 25 uM by virus plaque reduction assay; assay type: functional, HEp-2
[5] = Chemical stability in 50% PBS/50% acetonitrile solution assessed as unchanged parent compound remaining after 48 hrs; assay type: physicochemical; settings: read-out: Stability
[6] = system: Respiratory syncytial virus; assay: Antiviral activity against Respiratory syncytial virus Long infected in human Hep2 cells assessed as protection against virus-induced cytopathogenicity by measuring cell viability at 24 hrs post infection by Cell Titer-Glo assay; assay type: functional, HEp-2
Outline: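 HEp-2 cells seeded at 10 000/well and held 24 h at 37 °C, 5% CO₂, then infected at time 0 with hRSV Long at MOI 3.0. Compound added at 25 μM final, in triplicate, at −1 to 24 h post-infection. After 6 days at 37 °C, plates were brought to room temperature and Cell Titer-Glo luminescence read after 10 min. Cell-only and virus-only controls were included.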

[7] = system: Respiratory syncytial virus; assay: Antiviral activity against Respiratory syncytial virus Long infected in human Hep2 cells assessed as post infection time duration of protection against virus-induced cytopathogenicity by Cell Titer-Glo assay; assay type: functional, HEp-2
Outline: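 HEp-2 cells seeded at 10 000 cells/well, held 24 h at 37 °C, 5% CO2, then infected with hRSV Long at MOI 3.0 at time 0. Compound added at 25 μM final, in triplicate, at −1, 0, 1, 2, 3, 5, 7, 21 or 24 h pi. Incubated 6 days at 37 °C, 5% CO2. Read by Cell Titer-Glo luminescence after 30 min room-temperature equilibration and 10 min reagent incubation. Uninfected and infected untreated wells served as controls.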

[8] = Aqueous solubility in PBS buffer; assay type: physicochemical
HEp-2 [9] = assay: Cytotoxicity against uninfected human Hep2 cells assessed as cell viability at 25 uM measured after 144 hrs by Cell Titer-Glo assay; assay type: cell-based; settings: hep-2, 144 h
Outline: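 Uninfected HEp-2 cells were given compound at 25 μM at time point 0. Viability was read by Cell Titer-Glo after 144 h.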

SMILES | EC50 [1] [µM] | CC50 (HEp-2 [2]) [µM] | further results
Cc1ccc(NC(=O)CN(C)S(=O)(=O)c2cccc3cccnc23)c(C)c1 | > 50 | > 50 | 
Cc1ccc(NC(=O)[C@H]2CCCN2S(=O)(=O)c2cccc3cccnc23)c(C)c1 | > 50 | 38.1 | selectivity ratio [3]: 0.8
Cc1ccc(NC(=O)[C@@H]2CCCN2S(=O)(=O)c2cccc3cccnc23)c(C)c1 | 2.7 | 31.8 | selectivity ratio [3]: 11.8; FC [4]: 1
Cc1ccc(NC(=O)CNS(=O)(=O)c2cccc3cccnc23)c(C)c1 | > 50 | > 50 | 
Cc1ccc(NC(=O)C(C)NS(=O)(=O)c2cccc3cccnc23)c(C)c1 (configuration not stated) | > 50 | > 50 | 
Cc1ccccc1NC(=O)[C@@H]1CCCN1S(=O)(=O)c1cccc2cccnc12 | 23.8 | > 50 | 
Cc1cccc(NC(=O)[C@@H]2CCCN2S(=O)(=O)c2cccc3cccnc23)c1 | > 50 | 25.5 | 
Cc1ccc(NC(=O)[C@@H]2CCCN2S(=O)(=O)c2cccc3cccnc23)cc1 | > 50 | 31.7 | 
O=C(Nc1ccccc1)[C@@H]1CCCN1S(=O)(=O)c1cccc2cccnc12 | > 50 | 35.6 | 
CCc1ccccc1NC(=O)[C@@H]1CCCN1S(=O)(=O)c1cccc2cccnc12 | 21.2 | > 50 | 
CC(C)c1ccccc1NC(=O)[C@@H]1CCCN1S(=O)(=O)c1cccc2cccnc12 | 17.6 | 29.9 | 
Cc1ccnc(C)c1NC(=O)[C@@H]1CCCN1S(=O)(=O)c1cccc2cccnc12 | > 50 | > 50 | 
Cc1cc(C)cc(NC(=O)[C@@H]2CCCN2S(=O)(=O)c2cccc3cccnc23)c1 | > 50 | 31.3 | 
O=C(Nc1ccc(Cl)cc1Cl)[C@@H]1CCCN1S(=O)(=O)c1cccc2cccnc12 | > 50 | > 50 | 
Cc1ccc(C)c(NC(=O)[C@@H]2CCCN2S(=O)(=O)c2cccc3cccnc23)c1 | 2.3 | 30.9 | FC [4]: 2; remaining at 48 h [5]: 95.4%; Activity [6]: 26%; Time [7]: 1 h; solubility [8]: 92.7 µg/mL (≈ 226 µM)
Cc1cccc(C)c1NC(=O)[C@@H]1CCCN1S(=O)(=O)c1cccc2cccnc12 | > 50 | > 50 | 
Cc1ccc(Cl)cc1NC(=O)[C@@H]1CCCN1S(=O)(=O)c1cccc2cccnc12 | 2.2 | 10 | 
Cc1ccc(C(F)(F)F)cc1NC(=O)[C@@H]1CCCN1S(=O)(=O)c1cccc2cccnc12 | > 50 | 4.8 | 
COc1ccc(C)c(NC(=O)[C@@H]2CCCN2S(=O)(=O)c2cccc3cccnc23)c1 | 4.2 | 44.2 | FC [4]: 1; Activity (HEp-2 [9]): 88%
Cc1ccc(C(C)C)cc1NC(=O)[C@@H]1CCCN1S(=O)(=O)c1cccc2cccnc12 | > 50 | 9.7 | 
Cc1ccc(C(C)(C)C)cc1NC(=O)[C@@H]1CCCN1S(=O)(=O)c1cccc2cccnc12 | > 50 | 6.5 | 
Cc1ccc(Cl)c(NC(=O)[C@@H]2CCCN2S(=O)(=O)c2cccc3cccnc23)c1 | > 50 | > 50 | 
COc1ccc(C)cc1NC(=O)[C@@H]1CCCN1S(=O)(=O)c1cccc2cccnc12 | > 50 | > 50 | 
Cc1cc(NC(=O)[C@@H]2CCCN2S(=O)(=O)c2cccc3cccnc23)n(C(C)(C)C)n1 | > 50 | > 50 | 
Cc1ccc(NC(=O)C2CCCN2S(=O)(=O)c2cccc3cccnc23)c(C)c1 (racemic) | 5 | 31.5 | selectivity ratio [3]: 6.3; FC [4]: 2.1
NC(=O)c1ncn([C@@H]2O[C@H](CO)[C@@H](O)[C@H]2O)n1 [RIBAVIRIN] | 28.4 | 114 | FC [4]: 2.5; Activity (HEp-2 [9]): 90%; Time [7]: 7 h
